# Test results reported in publication PMC4265276 (Journal of Veterinary Pharmacology and Therapeutics, 2014).
# How the values were obtained:
# Assay in all cases: Z'-Lyte kinase assay
# Format in all cases: biochemical
# Settings in all cases: two replicates
# [1] = target: p160ROCK protein kinase (Homo sapiens, UniProt Q13464)
# In short: (§1)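 Outsourced commercial profiling of the test compound against a panel of 38 non-JAK kinases, all screened with Z'-Lyte technology at a single concentration. Assay conditions and data analysis were specific to each kinase and set by the service provider. Every test was run in duplicate, and percent inhibition is reported separately for each replicate.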
# [2] = target: High affinity nerve growth factor receptor (TRK-A) (Homo sapiens, UniProt P04629)
# In short: as §1
# [3] = target: Vascular endothelial growth factor receptor 2 (VEGFR-2/FLK1) (Homo sapiens, UniProt P35968)
# In short: as §1
# [4] = target: Mitogen-activated protein kinase kinase kinase kinase 4 (MAP4K4/HGK) (Homo sapiens, UniProt O95819)
# In short: as §1
# [5] = target: T1, Aurora-related kinase 1 (ARK1) (Homo sapiens, UniProt O14965)
# T1 sequence (O14965 1-403): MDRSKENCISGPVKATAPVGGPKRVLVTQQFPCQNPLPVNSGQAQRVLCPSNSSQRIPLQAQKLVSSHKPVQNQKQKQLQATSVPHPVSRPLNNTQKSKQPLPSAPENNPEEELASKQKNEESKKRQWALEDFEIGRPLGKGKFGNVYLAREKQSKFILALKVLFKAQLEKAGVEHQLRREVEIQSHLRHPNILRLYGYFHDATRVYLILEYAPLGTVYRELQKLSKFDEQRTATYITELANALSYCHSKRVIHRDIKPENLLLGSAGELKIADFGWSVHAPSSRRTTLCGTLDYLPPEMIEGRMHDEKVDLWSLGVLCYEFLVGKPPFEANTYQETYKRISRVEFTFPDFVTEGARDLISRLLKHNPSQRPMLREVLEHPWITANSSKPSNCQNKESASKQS
# In short: as §1
# High affinity nerve growth factor receptor (TRK-A), sequence (P04629 33-796): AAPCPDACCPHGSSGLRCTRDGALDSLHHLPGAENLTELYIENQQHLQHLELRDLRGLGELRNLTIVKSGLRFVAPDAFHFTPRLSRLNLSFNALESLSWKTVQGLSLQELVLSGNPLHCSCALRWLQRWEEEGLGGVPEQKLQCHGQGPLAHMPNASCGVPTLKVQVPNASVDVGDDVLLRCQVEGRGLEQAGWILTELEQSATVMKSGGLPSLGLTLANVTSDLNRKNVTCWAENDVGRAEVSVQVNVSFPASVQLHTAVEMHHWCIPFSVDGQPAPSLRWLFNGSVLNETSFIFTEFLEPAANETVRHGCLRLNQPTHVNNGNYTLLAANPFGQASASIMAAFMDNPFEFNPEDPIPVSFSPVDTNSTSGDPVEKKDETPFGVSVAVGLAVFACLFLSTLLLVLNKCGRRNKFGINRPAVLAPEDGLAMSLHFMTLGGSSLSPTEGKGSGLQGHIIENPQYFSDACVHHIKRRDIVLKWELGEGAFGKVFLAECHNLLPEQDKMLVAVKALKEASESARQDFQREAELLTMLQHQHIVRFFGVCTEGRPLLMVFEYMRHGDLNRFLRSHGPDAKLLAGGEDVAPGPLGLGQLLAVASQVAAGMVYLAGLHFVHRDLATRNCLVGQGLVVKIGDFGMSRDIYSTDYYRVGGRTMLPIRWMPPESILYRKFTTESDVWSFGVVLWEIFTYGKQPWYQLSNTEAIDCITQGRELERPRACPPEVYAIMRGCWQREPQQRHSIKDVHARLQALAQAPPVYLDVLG
# p160ROCK protein kinase, sequence (Q13464 2-1354): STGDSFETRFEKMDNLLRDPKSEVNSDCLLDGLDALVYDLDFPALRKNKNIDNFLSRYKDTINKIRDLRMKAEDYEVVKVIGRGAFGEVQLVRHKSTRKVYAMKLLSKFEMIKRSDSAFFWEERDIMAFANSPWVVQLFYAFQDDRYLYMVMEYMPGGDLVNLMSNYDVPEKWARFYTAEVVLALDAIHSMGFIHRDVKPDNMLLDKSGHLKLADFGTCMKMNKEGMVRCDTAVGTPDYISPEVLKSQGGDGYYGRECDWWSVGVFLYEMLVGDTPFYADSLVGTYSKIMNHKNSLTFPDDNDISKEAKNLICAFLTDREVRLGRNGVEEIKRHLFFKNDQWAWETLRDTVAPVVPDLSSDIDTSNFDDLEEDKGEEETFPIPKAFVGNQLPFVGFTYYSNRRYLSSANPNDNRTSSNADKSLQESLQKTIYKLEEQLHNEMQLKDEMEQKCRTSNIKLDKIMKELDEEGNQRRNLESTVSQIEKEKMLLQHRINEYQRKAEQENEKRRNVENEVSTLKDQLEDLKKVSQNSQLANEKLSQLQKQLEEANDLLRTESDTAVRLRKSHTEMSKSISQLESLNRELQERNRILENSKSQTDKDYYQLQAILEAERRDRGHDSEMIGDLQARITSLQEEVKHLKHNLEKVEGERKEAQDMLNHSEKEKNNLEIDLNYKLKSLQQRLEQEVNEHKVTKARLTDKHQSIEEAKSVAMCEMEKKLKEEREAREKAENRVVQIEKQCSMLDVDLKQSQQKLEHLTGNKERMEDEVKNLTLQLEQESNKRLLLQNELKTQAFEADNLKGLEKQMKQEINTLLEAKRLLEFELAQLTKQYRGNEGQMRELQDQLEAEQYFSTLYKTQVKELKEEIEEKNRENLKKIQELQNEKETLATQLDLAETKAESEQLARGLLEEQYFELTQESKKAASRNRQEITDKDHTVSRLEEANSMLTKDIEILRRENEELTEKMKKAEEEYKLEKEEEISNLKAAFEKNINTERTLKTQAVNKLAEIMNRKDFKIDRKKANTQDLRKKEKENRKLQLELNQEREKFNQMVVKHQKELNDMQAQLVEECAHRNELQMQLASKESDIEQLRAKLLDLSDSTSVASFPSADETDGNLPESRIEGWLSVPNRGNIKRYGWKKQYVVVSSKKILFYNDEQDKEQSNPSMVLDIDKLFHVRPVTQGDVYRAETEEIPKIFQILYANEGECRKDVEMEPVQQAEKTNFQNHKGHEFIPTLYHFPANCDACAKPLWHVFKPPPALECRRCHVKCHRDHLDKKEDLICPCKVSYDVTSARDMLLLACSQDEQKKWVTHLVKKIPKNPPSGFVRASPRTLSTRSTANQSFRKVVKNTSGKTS
# Mitogen-activated protein kinase kinase kinase kinase 4 (MAP4K4/HGK), sequence (O95819 2-1239): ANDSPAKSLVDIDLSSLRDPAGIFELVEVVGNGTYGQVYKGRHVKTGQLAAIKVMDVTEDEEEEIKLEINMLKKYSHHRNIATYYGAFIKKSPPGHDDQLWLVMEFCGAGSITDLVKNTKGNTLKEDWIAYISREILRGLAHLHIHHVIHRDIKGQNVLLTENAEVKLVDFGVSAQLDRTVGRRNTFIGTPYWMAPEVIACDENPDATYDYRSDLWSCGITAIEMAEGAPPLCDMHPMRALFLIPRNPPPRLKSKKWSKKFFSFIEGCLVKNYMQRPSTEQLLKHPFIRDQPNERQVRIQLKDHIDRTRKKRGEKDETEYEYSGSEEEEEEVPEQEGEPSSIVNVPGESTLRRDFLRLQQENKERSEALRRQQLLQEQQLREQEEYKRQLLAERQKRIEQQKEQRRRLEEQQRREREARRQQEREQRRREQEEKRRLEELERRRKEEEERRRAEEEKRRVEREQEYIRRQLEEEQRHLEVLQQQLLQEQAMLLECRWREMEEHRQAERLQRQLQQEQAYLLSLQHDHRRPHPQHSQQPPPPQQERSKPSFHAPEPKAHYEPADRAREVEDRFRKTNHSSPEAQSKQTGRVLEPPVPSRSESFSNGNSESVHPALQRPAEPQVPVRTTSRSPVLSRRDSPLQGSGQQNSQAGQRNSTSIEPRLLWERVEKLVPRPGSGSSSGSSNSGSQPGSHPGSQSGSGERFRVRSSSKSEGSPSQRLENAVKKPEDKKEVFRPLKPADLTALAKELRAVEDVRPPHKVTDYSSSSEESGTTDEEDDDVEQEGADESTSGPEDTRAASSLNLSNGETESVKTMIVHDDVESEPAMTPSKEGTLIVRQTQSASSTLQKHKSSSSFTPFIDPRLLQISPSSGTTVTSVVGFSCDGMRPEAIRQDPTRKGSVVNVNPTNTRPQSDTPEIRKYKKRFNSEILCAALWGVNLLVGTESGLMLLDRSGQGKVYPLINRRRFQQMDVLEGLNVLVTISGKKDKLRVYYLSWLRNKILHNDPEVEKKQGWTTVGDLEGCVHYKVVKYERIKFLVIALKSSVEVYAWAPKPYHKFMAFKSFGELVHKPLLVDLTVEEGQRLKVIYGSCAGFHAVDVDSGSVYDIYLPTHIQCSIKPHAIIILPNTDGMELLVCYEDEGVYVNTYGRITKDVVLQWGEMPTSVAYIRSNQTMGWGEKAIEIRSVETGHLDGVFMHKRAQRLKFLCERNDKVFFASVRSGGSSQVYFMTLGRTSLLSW
# Vascular endothelial growth factor receptor 2 (VEGFR-2/FLK1), sequence (P35968 20-1356): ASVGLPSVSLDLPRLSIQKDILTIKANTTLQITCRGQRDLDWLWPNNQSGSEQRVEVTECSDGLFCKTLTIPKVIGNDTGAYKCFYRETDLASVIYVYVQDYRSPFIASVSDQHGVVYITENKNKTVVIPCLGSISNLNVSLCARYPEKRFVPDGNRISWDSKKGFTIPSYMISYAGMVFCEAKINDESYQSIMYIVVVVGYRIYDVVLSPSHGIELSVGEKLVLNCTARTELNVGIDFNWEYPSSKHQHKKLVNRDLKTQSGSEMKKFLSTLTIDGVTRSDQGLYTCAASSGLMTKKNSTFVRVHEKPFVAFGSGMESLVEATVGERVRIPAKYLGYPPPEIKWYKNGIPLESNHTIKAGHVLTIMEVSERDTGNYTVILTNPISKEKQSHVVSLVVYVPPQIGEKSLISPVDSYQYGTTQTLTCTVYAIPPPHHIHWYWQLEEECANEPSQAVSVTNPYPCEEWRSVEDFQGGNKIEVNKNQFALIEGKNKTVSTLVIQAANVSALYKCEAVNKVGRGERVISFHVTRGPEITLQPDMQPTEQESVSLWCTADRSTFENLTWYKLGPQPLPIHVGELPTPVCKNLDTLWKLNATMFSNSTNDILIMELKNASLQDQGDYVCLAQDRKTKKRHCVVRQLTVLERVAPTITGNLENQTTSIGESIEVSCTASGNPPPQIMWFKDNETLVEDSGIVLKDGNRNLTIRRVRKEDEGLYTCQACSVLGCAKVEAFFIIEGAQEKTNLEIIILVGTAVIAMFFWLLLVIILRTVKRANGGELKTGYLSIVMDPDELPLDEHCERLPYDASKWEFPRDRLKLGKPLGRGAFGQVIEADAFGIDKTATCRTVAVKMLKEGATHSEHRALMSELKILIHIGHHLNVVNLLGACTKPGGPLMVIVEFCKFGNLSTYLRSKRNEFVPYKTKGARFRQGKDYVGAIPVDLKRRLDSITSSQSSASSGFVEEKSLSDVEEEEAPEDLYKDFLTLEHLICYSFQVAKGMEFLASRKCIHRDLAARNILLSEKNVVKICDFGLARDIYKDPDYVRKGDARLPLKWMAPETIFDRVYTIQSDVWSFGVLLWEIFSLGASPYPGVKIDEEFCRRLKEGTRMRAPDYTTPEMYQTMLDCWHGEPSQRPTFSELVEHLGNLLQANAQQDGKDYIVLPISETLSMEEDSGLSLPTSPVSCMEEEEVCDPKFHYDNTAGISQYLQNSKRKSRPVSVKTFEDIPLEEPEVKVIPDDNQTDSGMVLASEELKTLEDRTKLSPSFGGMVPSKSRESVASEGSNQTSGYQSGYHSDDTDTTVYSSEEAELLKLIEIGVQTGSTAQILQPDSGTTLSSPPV
smiles,measurement,setting,value
CNS(=O)(=O)C[C@H]1CC[C@H](N(C)c2ncnc3[nH]ccc23)CC1 [oclacitinib],Percent inhibition at 1000 nM oclacitinib (1st replicate),[1],34; 32%
same,Percent inhibition at 1000 nM oclacitinib (1st replicate),[2],32; 31%
same,Percent inhibition at 1000 nM oclacitinib (1st replicate),[3],41; 37%
same,Percent inhibition at 1000 nM oclacitinib (1st replicate),[4],42; 34%
same,Percent inhibition at 1000 nM oclacitinib (1st replicate),[5],40; 40%
